In brackets after ≈: the same amount, converted by molar mass. Several values for one entry are separate records, joined by “and”; a condition that tells them apart may be missing. Identical values can stand only once.
What was measured:
NIH3T3 cells [1] = assay: MTT cell viability assay; format: cell-based, mouse; conditions: proliferating NIH3T3 cells, 3 days incubation
Outline: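 Proliferating NIH3T3 fibroblasts exposed for 3 days to rising test compound concentrations. MTT (5 mg/mL in PBS, 10 μL per 100 μL medium) incubated 3 h at 37°C, 5% CO2. Plates centrifuged, medium removed, formazan dissolved in DMSO, absorbance read at 570 nm. n = 3.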

NIH3T3 cells [2] = assay: Cell population doubling time; format: cell-based, mouse; conditions: 72 h; for Doubling time: control 21 h
[3] = tested on: human pancreatic cancer cell (KP1-NL); conditions: fixed concentration 10 μM; ref Morohashi et al. 2006; cited from earlier work
NIH3T3 cells [4] = assay: Microscopic evaluation; format: cell-based, mouse; conditions: 10 μM, 3 days, HABP staining, vs DMSO control
Outline: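 NIH3T3 seeded at 2 × 10^4 cells/well; next day fresh medium with 10 μM test compound, 3 days. Fixed 10 min in 10% buffered formalin, avidin-biotin blocked, biotinylated HABP overnight at 4°C, then streptavidin-Alexa 488, Hoechst and phalloidin. Confocal 40× 5 × 5 mosaics; HA-positive area as % of total cell area. Three wells. Controls: 0.05% DMSO; hyaluronidase digest of untreated cells (1 mg/mL, 30 min, 37°C).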

HAS2 = assay: qPCR relative expression of HAS2 in NIH3T3 cells; format: cell-based, mouse
Outline: (§1)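 Total RNA isolated with TRI reagent; concentration and quality checked by spectrophotometry and electrophoresis. Target mRNA quantified by SYBR Green real-time qPCR and normalized to GAPDH mRNA. Values are mean ± SD of three technical replicates.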

HAS3 = assay: qPCR relative expression of HAS3 in NIH3T3 cells; format: cell-based, mouse
Outline: as §1

Hyal1 = assay: qPCR relative expression of Hyal1 in NIH3T3 cells; format: cell-based, mouse
Outline: as §1

Hyal2 = assay: qPCR relative expression of Hyal2 in NIH3T3 cells; format: cell-based, mouse
Outline: as §1

[5] = tested on: CCl4 induced liver fibrosis; assay: CCl4-induced liver fibrosis in mice; format: in vivo; conditions: for Blood parameters, compound alone vs control group: mice treated by compound only, 600 mg/kg daily; for Hepatotoxicity of compound alone (AST/ALT): mice, daily dose of 600 mg/kg per os
[6] = tested on: CCl4 induced liver fibrosis; conditions: CCl4 treated animals; ref Andreichenko et al. 2019; cited from earlier work
[7] = tested on: hyaluronan synthase activity; conditions: plasma membrane preparations containing hyaluronan synthase activity; ref Nakamura et al. 1997; cited from earlier work
[8] = tested on: A2058 melanoma cells, MCF-7 and MDA-MB-361 breast, SKOV-3 ovarian and UT-SCC118 squamous carcinoma cells; conditions: incubation with 4MU; ref Kultti et al. 2009; cited from earlier work
endothelial cells = conditions: 0.6 μM, ref Nagy et al. 2010; cited from earlier work
B16F10 cells = conditions: 30 μM, ref Nagy et al. 2019; cited from earlier work
[9] = mice fed with 5% chow, averaged over 24 h; ref Kuipers et al. 2016; cited from earlier work
Drosophila WT = conditions: wild-type Drosophila; ref Douris et al. 2016; cited from earlier work
[10] = tested on: Drosophila mutEt15 (I1056F/M); conditions: Drosophila line with CRISPR/Cas9 point mutation I1056F/M; ref Douris et al. 2016; cited from earlier work
NIH3T3 cells [11] = assay: Inhibition of hyaluronan secreted in NIH3T3 cell culture media; format: cell-based, mouse; conditions: for Effect on hyaluronan production (in words): NIH3T3 HA production assay; for IC50: Mus musculus, NIH3T3, 72 h, read-out: IC50 for inhibition of hyaluronan deposition in cell culture media
zebrafish embryos = conditions: ref Park et al. 2019; cited from earlier work

Structure (SMILES): CC(=O)c1cc2c(-c3ccccc3)cc(=O)oc2c(C)c1O [Compound V, 6-acetyl-7-hydroxy-8-methyl-4-phenyl-2H-chromen-2-one]
- Toxicity at concentrations higher than (MTT) (NIH3T3 cells [1]): higher than 125 μM
- Concentration from/over which doubling time increased (NIH3T3 cells [2]): ≥ 125 µM

Structure (SMILES): COc1ccc2c(C)cc(=O)oc2c1 [II, 7-methoxy-4-methyl coumarin]
- Inhibitory activity on HA production (in words) [3]: inactive

Structure (SMILES): Cc1cc(=O)oc2cc(O)ccc12 [Compound 4MU, 7-hydroxy-4-methylchromen-2-one]
- Doubling time (NIH3T3 cells [2]; 250 μM): 38 h
- Concentration from/over which doubling time increased (NIH3T3 cells [2]): ≥ 60 µM
- Decrease of the percentage of HA-positive area (NIH3T3 cells [4]): at least 3 times
- IC50 (HAS2; Mus musculus, NIH3T3, read-out: IC50 for inhibition of HAS2 expression): ~250 µM
- Activated HAS3 expression at concentration over (HAS3): over 500 μM
- IC50 (Hyal1; Mus musculus, NIH3T3, read-out: Upregulated Hyal1 expression with IC50): ~250 µM
- Hyal2 expression not affected at concentrations up to (Hyal2): > 1 mM
- Plasma HA ([5]; CCl4-treated mice, 600 mg/kg daily per os): reduced plasma HA to near the control levels
- Blood parameters, compound alone vs control group [5]: did not find any significant differences
- Hepatotoxicity of compound alone (AST/ALT) [5]: no hepatotoxicity
- Collagen deposition in the liver [6]: prevented collagen deposition
- HA synthesis in cell-free assay (in words) [7]: did not inhibit HA synthesis
- Depletion of UDP-GlcUA levels [8]: 38–95%
- Reduction of hyaluronan secretion (endothelial cells): 30%
- HA production inhibition (B16F10 cells): 50%
- Effective plasma concentration [9]: 0.89 ± 0.51 μg/mL and 5.1 ± 2.9 μM

Structure (SMILES): O=C(NC(=O)c1c(F)cccc1F)Nc1cc(Cl)c(OC(F)(F)C(F)C(F)(F)F)cc1Cl (centres unmarked) [lufenuron]
- LC50 WT (Drosophila WT): 0.148 µg/mL (≈ 0.29 µM)
- LC50 mutEt15 [10]: 16.659 µg/mL (≈ 32.6 µM)

Structure (SMILES): C[C@@H]([C@H](N)C(=O)N[C@H](C(=O)O)[C@H]1O[C@@H](n2ccc(=O)[nH]c2=O)[C@H](O)[C@@H]1O)[C@H](O)c1ccc(O)cn1 [nikkomycin]
- Effect on hyaluronan production (in words) (NIH3T3 cells [11]): ineffective

Structure (SMILES): Cc1c2c(cc3c(-c4ccccc4)cc(=O)oc13)C(=O)CC1(CCNCC1)O2 [Compound VII, 10′-methyl-6′-phenyl-3′H-spiro[piperidine-4,2′-pyrano[3,2-g]chromene]-4′,8′-dione]
- Concentration from/over which doubling time increased (NIH3T3 cells [2]): over 10 μM
- Decrease of the percentage of HA-positive area (NIH3T3 cells [4]): at least 3 times

Structure (SMILES): O=C(NC(=O)c1ccccc1Cl)Nc1ccc(OC(F)(F)F)cc1 [triflumuron, 2-chloro-N-[[4-(trifluoromethoxy)phenyl]carbamoyl] benzamide]
- IC50 (NIH3T3 cells [11]): 1.48 ± 1.44 µM
- Not toxic in concentrations up to (MTT) (NIH3T3 cells [1]): > 1 mM

Structure (SMILES): Cc1cc(=O)oc2c(C)c3c(cc12)C(=O)CC1(CCCCC1)O3 [Compound IX, 6′,10′-dimethyl-3′H-spiro[cyclohexane-1,2′-pyrano[3,2-g]chromene]-4′,8′-dione]
- Effect on hyaluronan production (in words) (NIH3T3 cells [11]): completely abrogated inhibition of hyaluronan production
- Did not affect cell viability at concentrations up to (NIH3T3 cells [1]): > 1 mM
- Not toxic in concentrations up to (MTT) (NIH3T3 cells [1]): > 0.5 mM
- Doubling time (NIH3T3 cells [2]; all tested concentrations): 16.5 h

Structure (SMILES): CC(C)N1C(=O)N(c2ccccc2)CSC1=NC(C)(C)C [buprofezin, 2-(tert-butylimino)-5-phenyl-3-(propan-2-yl)-1,3,5-thiadiazinan-4-one]
- IC50 (NIH3T3 cells [11]): 1.24 ± 0.87 µM
- Not toxic in concentrations up to (MTT) (NIH3T3 cells [1]): > 1 mM
- LC50 WT (Drosophila WT): 53.2 µg/mL (≈ 174 µM)
- LC50 mutEt15 [10]: > 1000 µg/mL

Structure (SMILES): CCN(CC)Cc1cc2c(-c3ccccc3)cc(=O)oc2c(C)c1O [IV, 6-((diethylamino)methyl)-7-hydroxy-8-methyl-4-phenyl-2H-chromen-2-one]
- Concentration from/over which doubling time increased (NIH3T3 cells [2]): ≥ 500 µM

Structure (SMILES): O=C(NC(=O)c1c(F)cccc1F)Nc1ccc(Cl)cc1 [diflubenzuron]
- LC50 WT (Drosophila WT): 0.322 µg/mL (≈ 1.04 µM)
- LC50 mutEt15 [10]: > 5000 µg/mL

Structure (SMILES): CC(=O)c1cc2c(C)cc(=O)oc2c(C)c1O [VIII, 6-acetyl-7-hydroxy-4,8-dimethyl-2H-chromen-2-one]
- Toxicity at concentrations higher than (MTT) (NIH3T3 cells [1]): > 60 µM
- Concentration from/over which doubling time increased (NIH3T3 cells [2]): > 50 µM
- Decrease of the percentage of HA-positive area (NIH3T3 cells [4]): at least 3 times

Structure (SMILES): Cc1c2c(cc3c(-c4ccccc4)cc(=O)oc13)C(=O)CC1(CCCCC1)O2 [Compound VI, 10′-methyl-6′-phenyl-3′H-spiro[cyclohexane-1,2′-pyrano[3,2-g]chromene]-4′,8′-dione]
- Effect on hyaluronan production (in words) (NIH3T3 cells [11]): completely abrogated inhibition of hyaluronan production
- Did not affect cell viability at concentrations up to (NIH3T3 cells [1]): > 1 mM
- Not toxic in concentrations up to (MTT) (NIH3T3 cells [1]): > 0.5 mM

Structure (SMILES): CCOc1cc(C(C)(C)C)ccc1C1COC(c2c(F)cccc2F)=N1 (centres unmarked) [etoxazole, 4-(4-tert-butyl-2-ethoxyphenyl)-2-(2,6-difluorophenyl)-4,5-dihydro-1,3-oxazole]
- IC50 (NIH3T3 cells [11]): 4.21 ± 3.82 µM
- Not toxic in concentrations up to (MTT) (NIH3T3 cells [1]): > 1 mM
- Upregulation of HAS2 expression (HAS2; NIH3T3 cells, 120 μM): ~1.5 times
- Suppression of HAS2 expression (HAS2; NIH3T3 cells, doses higher than 120 μM): up to 80%
- Inhibited HAS3 expression at concentrations higher than (HAS3): higher than 250 μM
- Hyal1 level (in words) (Hyal1; NIH3T3 cells, all tested concentrations): significantly dropped
- Level of Hyal2 (in words) (Hyal2): not affected
- αSMA level in liver homogenate (western blot) ([5]; CCl4-treated mice, 600 mg/kg daily per os, n = 5): significant reduction
- Plasma HA ([5]; CCl4-treated mice, 600 mg/kg daily per os, 600 mg/kg): reduced plasma HA to near the control levels
- Plasma HA ([5]; CCl4-treated mice, 600 mg/kg daily per os, listed as Etoxazole, 600 mg/kg): reduced HA production
- Blood parameters, compound alone vs control group [5]: did not find any significant differences
- Hepatotoxicity of compound alone (AST/ALT) [5]: no hepatotoxicity
- Effect on cardiovascular development (in words) (zebrafish embryos): inhibits cardiovascular development
